# Laboratory results reported in ChEMBL document CHEMBL4619773, “Chemoreactive-Inspired Discovery of Influenza A Virus Dual Inhibitor to Block Hemagglutinin-Mediated Adsorption and Membrane Fusion” (J Med Chem, 2020).
# The source made the active and inactive calls. The calls are words filed in the database; no cut-off is given here.
# Tests used:
# Influenza A virus [1] = assay: Antiviral activity against Influenza A virus (A/Puerto Rico/8/1934(H1N1)) infected in Kunming mouse assessed as decrease in pulmonary viral titers at 5 to 10 mg/kg/day, po starting 4 hrs after viral challenge and continued for 4 days by plaque assay; format: functional, organism-based
# Outline: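 Four-week-old female Kunming mice were infected intranasally with PR8 (500 PFU/mouse in 40 µL PBS), randomized, and dosed once daily orally or intranasally. On day 4 the mice were euthanized; lungs were removed, weighed, homogenized in PBS, and titrated by plaque assay.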
# [2] = Cmax in rat at 3.5 mg/kg , po administered as single dose; format: ADME, organism-based; design: dose 3.5 mg/kg, route oral; conditions: in vivo
# Outline: (§1)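 Male Kunming mice (20-25 g) and male Sprague Dawley rats (180-220 g) were fasted 12 h before dosing. Oral dosing was by gavage as a suspension in 0.5% sodium carboxymethyl cellulose; iv dosing was via tail vein in PEG400. Serial plasma samples were taken to 24 h, protein-precipitated with acetonitrile plus N-CH3 internal standard, and quantified by LC-MS/MS (n=3). Bioavailability = AUCoral/AUCiv.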
# [3] = Cumulative drug excretion in mouse urine at 0.5 mg/kg, iv administered as single dose measured after 72 hrs; format: ADME, organism-based; conditions: read-out: Drug excretion
# Outline: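 Single oral (gavage, 0.5% CMC-Na) or iv (tail vein, PEG400) dosing was given to male Kunming mice or Sprague Dawley rats held in metabolic cages. Urine and feces were collected at intervals to 72 h. Feces were dried, ground and homogenized in water (1:9 w/v). Samples were precipitated with acetonitrile containing internal standard and analysed by LC-MS/MS.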
# Influenza A virus H3N2 = assay: Antiviral activity against Influenza A virus H3N2 (A/swine/Minnesota/02719/2009) infected in MDCK cells by HA assay; format: functional, organism-based
# Outline: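 MDCK cells were infected at high moi (≈3.0 PFU/cell). Virus-containing supernatants were serially diluted 2-fold and mixed with an equal volume of 1% chicken red blood cells. After 60 min at 4 °C, wells were scored for button sedimentation versus opaque agglutination to give titers.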
# [4] = Half life in rat at 3.5 mg/kg , po administered as single dose; format: ADME, organism-based; conditions: in vivo; outline: as §1
# [5] = AUC (0 to t) in mouse at 5 mg/kg, po administered as single dose; format: ADME, organism-based; conditions: in vivo; outline: as §1
# [6] = Half life in rat at 0.35 mg/kg /kg, iv administered as single dose; format: ADME, organism-based; conditions: in vivo; outline: as §1
# [7] = Cytotoxicity in dog MDCK cells assessed as reduction in cell viability incubated for 48 hrs by crystal violet staining based assay; design: species or system Canis lupus familiaris
# [8] = Oral bioavailability in mouse at 5 mg/kg administered as single dose; format: ADME, organism-based; conditions: in vivo
# Outline: (§2)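 Male Kunming mice (20–25 g) and male SD rats (180–220 g) were fasted 12 h before dosing. Compound was suspended in 0.5% CMC-Na and given by gavage (5 mg/kg mice, 3.5 mg/kg rats), or dissolved in PEG400 and given iv via tail vein (0.5 mg/kg mice, 0.35 mg/kg rats). Plasma was sampled from 5 min to 24 h and analysed by LC-MS/MS (n=3). F = AUCoral/AUCiv.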
# [9] = Toxicity in Kunming mouse assessed as effect on creatinine level at 5 to 10 mg/kg/day, po for 7 days; format: organism-based; conditions: in vivo, 168 h
# Outline: (§3)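 Male Kunming mice (20–25 g) received compound orally at 5 or 10 mg/kg/day, suspended in 0.5% sodium carboxymethyl cellulose, once daily for 7 days; controls received vehicle. Serum was collected under isoflurane 24 h after the last dose. AST, ALT, CR, BUN, LDH, CK and CK-MB were measured with commercial kits.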
# [10] = Toxicity in Kunming mouse assessed as effect on blood urea nitrogen level at 5 to 10 mg/kg/day, po for 7 days; format: organism-based; conditions: in vivo, 168 h; outline: as §3
# [11] = Tmax in mouse at 5 mg/kg, po administered as single dose; format: ADME, organism-based; conditions: in vivo; outline: as §2
# [12] = target: Hemagglutinin (Influenza A virus (A/Puerto Rico/8/1934(H1N1)), UniProt P03452); assay: Binding affinity to Influenza A virus (A/Puerto Rico/8/1934(H1N1)) Hemagglutinin at 1.5625 to 50 uM by SPR assay; conditions: read-out: Kd
# Outline: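 HA protein was immobilized on CM5 chips. Compound (50, […], 12.5, 6.25, 3.125, 1.5625 µM) was injected for 2 min, followed by a 10-min PBST wash and regeneration with 2 mM NaOH for 30 s. Runs were at 25 °C with 2 µl/s flow, using a blank HA-free reference channel. KD was obtained from kinetic fitting.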
# [13] = target: Hemagglutinin (Influenza A virus (A/Puerto Rico/8/1934(H1N1))) (UniProt P03452); assay: Inhibition of Hemagglutinin in Influenza A virus (A/Puerto Rico/8/1934(H1N1)) assessed as reduction in virus-induced aggregation of chicken erythrocytes at 3.125 to 50 ug/mL incubated for 60 mins by hemagglutination assay
# Outline: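 Hemagglutination inhibition with PR8 virus and chicken RBCs standardized per the WHO manual. Virus was serially diluted 2-fold and 1% cRBCs were added at equal volume. After 60 min at 4 °C, negative wells show a sedimented red button and positive wells stay opaque without sedimentation. Compound was tested at 3.125–50 µg/mL.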
# Influenza A virus [14] = assay: Antiviral activity against Influenza A virus (A/Puerto Rico/8/1934(H1N1)) infected in Kunming mouse assessed as improvement in body weight at 20 to 40 ug/day dosed intranasally starting 4 hrs after viral challenge and continued for 7 days and measured up to day 14 by plaque assay; format: functional, organism-based
# Outline: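 Groups of 10 female Kunming mice were infected intranasally with PR8 (1000 PFU/mouse) on day 0 and dosed once daily for seven days. Weight and clinical signs were recorded daily. Mice losing more than 25% of pre-infection weight were scored dead and euthanized; survivors were killed on day 14.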
# Influenza A virus [15] = assay: Antiviral activity against luciferase tagged Influenza A virus H5N1 pseudovirus infected in MDCK cells assessed as reduction in virus infection at 50 ug/ml using compound pre-treated virus for infection and measured after 48 hrs by luciferase reporter gene assay; format: functional, organism-based
# Outline: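 MDCK cells infected with luciferase-expressing H5N1 HA/NA pseudotyped HIV-based virus were treated with compound under four different treatment regimens. Infection was quantified by firefly luciferase glow assay.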
# [16] = Elimination half life in mouse at 0.5 mg/kg, iv administered as single dose; format: ADME, organism-based; conditions: in vivo, read-out: beta t1/2 (converted); outline: as §1
# Sequence of Hemagglutinin (Influenza A virus (A/Puerto Rico/8/1934(H1N1)), UniProt P03452) (P03452 whole entry): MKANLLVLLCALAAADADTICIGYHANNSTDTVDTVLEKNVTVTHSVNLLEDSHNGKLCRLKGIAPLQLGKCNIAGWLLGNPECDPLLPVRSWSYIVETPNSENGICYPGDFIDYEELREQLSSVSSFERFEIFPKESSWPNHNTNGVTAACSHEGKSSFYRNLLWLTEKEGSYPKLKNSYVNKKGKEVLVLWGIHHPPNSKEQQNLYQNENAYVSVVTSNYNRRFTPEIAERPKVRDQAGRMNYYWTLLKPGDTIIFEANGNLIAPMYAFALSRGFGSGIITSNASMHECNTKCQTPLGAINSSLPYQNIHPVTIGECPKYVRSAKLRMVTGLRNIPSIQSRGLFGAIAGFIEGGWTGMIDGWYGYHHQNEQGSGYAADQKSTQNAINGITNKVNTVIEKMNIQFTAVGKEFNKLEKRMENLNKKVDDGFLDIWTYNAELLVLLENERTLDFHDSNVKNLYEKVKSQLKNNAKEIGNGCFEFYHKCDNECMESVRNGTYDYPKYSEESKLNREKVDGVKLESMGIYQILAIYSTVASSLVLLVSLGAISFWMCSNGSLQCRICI
# Sequence of Hemagglutinin (Influenza A virus (A/Puerto Rico/8/1934(H1N1))) (P03452 whole entry): as above
structure (smiles),measurement,setting,value
CC(=O)c1cc(C)c(O)c(Cc2[nH]c3ccccc3c2Cc2c(O)c(C)cc(C(C)=O)c2O)c1O,Activity,Influenza A virus [1],Active
same,Cmax,[2],287 ng/mL
same,dose excreted at 72 h,[3],0.3%
same,Activity,Influenza A virus H3N2,Dose-dependent effect
same,half-life,[4],3.3 h
same,AUC(0-t),[5],152 ng·h/mL
same,half-life,[6],4.8 h
same,CC50 at 48 h,[7],1470 µM
same,bioavailability,[8],5.7%
same,Activity,[9],Non-Toxic
same,Activity,[10],Non-Toxic
same,Tmax,[11],4 h
same,Kd,[12],6.3 µM
same,inhibition,[13],Active
same,Activity,Influenza A virus [14],Active
same,inhibition,Influenza A virus [15],Active
same,half-life,[16],3.4 h
